Where “and” joins values, the source holds several entries; their conditions need not be identical. Equal values may be shown once. Read-outs that look alike come from different tables or passages of the source. Marks after values point to notes of the source that are not given here.
How the values were obtained:
[1] = literature value, no reference given, cited from earlier work
[2] = Plasma pharmacokinetics of unchanged ixabepilone; format: in vivo, human
Method in brief: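 Eight advanced-cancer patients received a single 3 h IV infusion of 70 mg, 80 nCi [14C]-labelled test compound in Cremophor EL:ethanol diluted in Lactated Ringer's, with oral H1/H2 premedication. Blood was drawn 0–168 h and plasma was stored below −20°C. Parent was measured by isocratic LC-ESI-MS/MS (standard curve 2–500 ng/ml). Non-compartmental analysis gave AUCinf, CL=dose/AUCinf, and infusion-corrected Vss.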

[3] = Plasma pseudopharmacokinetics of total radioactivity; format: in vivo, human
Method in brief: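 Same dosing, with separate, simultaneous plasma samples taken to 168 h. Total radioactivity was measured by AMS after combustion with CuO at 900°C and graphitisation at 500–550°C. Natural 14C background was subtracted, and values were converted to equivalents via carbon content and specific activity. Quantitation limit was <4 DPM/ml. Non-compartmental pseudo-parameters were derived, and AUClast ratio = parent AUClast / TRA AUClast. Outliers were assessed by Dixon's Q test.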

[4] = Urinary and faecal recovery; format: in vivo, human; settings: for Radioactivity U/F ratio (urinary recovery relative to faecal recovery) / Recovery of ixabepilone in urine: 0–168 h; for Recovery of ixabepilone in urine: unchanged ixabepilone
[5] = Stability of [14C]-labelled ixabepilone; format: physicochemical
[6] = phase II, cited from earlier work
CYP3A4/5 = settings: cited from earlier work
[7] = phase I dose escalation study, 11 patients, 40 mg/m^2; cited from earlier work
[8] = inter-patient variability, flat 70 mg dose, this study
[9] = plasma, individual patients 1-8, 3 h iv infusion 70 mg

CC[C@]1(O)C[C@H]2CN(CCc3c([nH]c4ccccc34)[C@@](C(=O)OC)(c3cc4c(cc3OC)N(C=O)[C@H]3[C@@](O)(C(=O)OC)[C@H](OC(C)=O)[C@]5(CC)C=CCN6CC[C@]43[C@@H]65)C2)C1 [vincristine]
Half-life ([1]; in words): several days

C/C(=C\c1csc(C)n1)[C@@H]1C[C@@H]2O[C@]2(C)CCC[C@H](C)[C@H](O)[C@@H](C)C(=O)C(C)(C)[C@@H](O)CC(=O)N1 [ixabepilone, 15-desoxy-15-aza-epothilone B]
Time to maximum plasma concentration ([2]; 3 h infusion, in words): around the end of infusion
clearance ([2]; human, plasma, intravenous, 70 mg, Ixabepilone Cl, mean of 8 patients): 422 mL/min
Vd ([2]; human, plasma, intravenous, 70 mg, Ixabepilone Vss, plasma, mean of 8 patients): 1150 L
Half-life ([2]; human, plasma, intravenous, 70 mg, Ixabepilone t1/2, plasma, mean of 8 patients): > 50 h
Coefficient of variation for AUCinf of ixabepilone [2, 8]: 24%
Coefficient of variation for Cl of ixabepilone [2, 8]: 21%
Ixabepilone AUCinf [2, 9]: 2220 ng·h/mL and 3350 ng·h/mL and 2970 ng·h/mL and 2990 ng·h/mL and 4320 ng·h/mL and 2520 ng·h/mL and 2290 ng·h/mL
Ixabepilone AUClast [2, 9]: 1930 ng·h/mL and 3060 ng·h/mL and 2750 ng·h/mL and 2830 ng·h/mL and 3820 ng·h/mL and 2420 ng·h/mL and 2170 ng·h/mL
Ixabepilone Cl [2, 9]: 31.6 L/h and 20.9 L/h and 23.6 L/h and 23.4 L/h and 16.2 L/h and 27.8 L/h and 30.5 L/h
Ixabepilone Vss [2, 9]: 1520 L and 1635 L and 1275 L and 1174 L and 929 L and 1027 L and 756 L and 912 L
Ixabepilone t1/2 [2, 9]: 71.5 h and 47.2 h and 51.7 h and 53.0 h and 67.4 h and 23.5 h and 36.7 h
Initial distribution phase, duration ([2]; unchanged ixabepilone in plasma): approximately 10 h
Initial distribution phase, duration ([3]; TRA in plasma): approximately 10 h
AUClast ratio (AUClast ixabepilone / AUClast TRA) ([3]; plasma, individual patients 1-8, patient 1 outlier): 0.26 and 0.06 and 1.62^b and 0.25 and 0.19 and 0.12 and 0.18
Radioactivity U/F ratio (urinary recovery relative to faecal recovery) ([4]; individual patients 1-8): 0.48 and 0.29 and 3.05 and 0.24 and 0.31 and 0.39 and 1.97 and 0.30
Radioactivity U/F ratio (urinary recovery relative to faecal recovery) ([4]; mean, patients 4 and 8 not included): 0.33^b
Recovery of ixabepilone in urine ([4]; individual patients 1-8): 4.0 % of dose and 6.12 % of dose and 6.03 % of dose and 4.02 % of dose and 5.07 % of dose and 4.66 % of dose and 7.76 % of dose and 3.32 % of dose and 5.46 % of dose
Recovery of ixabepilone in urine ([4]; mean of 8 patients): 5.30 % of dose
Urinary radioactivity excreted in the first 24 h ([4]; first 24 h): 17 % of dose
Ixabepilone Clrenal ([4]; individual patients 1-8): 1.98 L/h and 1.87 L/h and 1.46 L/h and 1.16 L/h and 1.19 L/h and 1.92 L/h and 0.61 L/h and 1.58 L/h
Share of total urinary ixabepilone excreted in the first 24 h ([4]; of total urinary ixabepilone): 76%
Share of total urinary radioactivity excreted in the first 24 h ([4]; of total urinary radioactivity): 65%
Stability of labelled drug (autoradiolysis) ([5]; conventional [14C]-levels (100 μCi in a typical human radio-tracer study)): very unstable
Stability of labelled drug (autoradiolysis) ([5]; specific activity of 1.5 μCi/mg): unstable
Stability of labelled drug (autoradiolysis) ([5]; specific activity of less than 10 nCi/mg): stable
Response rate ([6]; hormone-refractory metastatic prostate cancer): 33%
Response rate ([6]; metastatic breast cancer, 6 to 40 mg/m^2 iv over 1 to 3 h): 12–44%
Response rate ([6]; metastatic renal cell carcinoma): 14%
Response rate ([6]; non-small cell lung cancer): 14%
CYP3A4/5 substrate (CYP3A4/5): CYP3A4/5 substrate
Coefficient of variation for AUCinf of ixabepilone [7]: 46%
Coefficient of variation for Cl of ixabepilone [7]: 38%

CC[C@]1(O)C[C@@H]2CN(CCc3c([nH]c4ccccc34)[C@@](C(=O)OC)(c3cc4c(cc3OC)N(C)[C@H]3[C@@](O)(C(N)=O)[C@H](O)[C@]5(CC)C=CCN6CC[C@]43[C@@H]65)C2)C1 [vindesine]
Half-life [1]: 12 to 42 h

From publication PMC1915607 (Investigational New Drugs, 2007)
